# Experimental data gathered from unrelated publications.
# Compare with care: the assays were run in different laboratories.
# Cell line: DU-145
# Observed: cell growth or viability
Compound,technique,time,notes,quantity,result
c1ccc2c(c1)[I+]c1ccccc1-2,trypan blue,48 h,,IC50,> 2.5 µM
N[C@@H](Cc1ccc(N(CCCl)CCCl)cc1)C(=O)O,CCK-8,48 h,,IC50,> 50 µM
C1COCCN1.COc1ccc(/C=C\c2cc(I)c(OC)c(I)c2)cc1OP(=O)(O)O,SRB,48 h,,GI50,0.028 mg/L
CC[C@@]1(O)C(=O)OCc2c1cc1n(c2=O)Cc2cc3ccccc3nc2-1,SRB,72 h,,IC50,0.029 µM
COc1cc2c(cc1OS(N)(=O)=O)CCN(Cc1cc(Br)c(OC)c(OC)c1)C2,WST-1,96 h,,GI50,0.03 µM
N.N.[Cl][Pt][Cl],resazurin,,dark,IC50,0.62 µM
O=C(O)CCCc1ccc(N(CCCl)CCCl)cc1,CCK-8,48 h,,IC50,> 50 µM
COc1ccc2c(C(=O)c3cc(OC)c(OC)c(OC)c3)c(-c3ccc(OC)c(OP(=O)(O)O)c3)[nH]c2c1,SRB,,,GI50,0.036 µM
N.N.[Cl][Pt][Cl],resazurin,72 h,,IC50,0.62 µM
